Measurements: PubChem BioAssay AID588724 (Johns Hopkins Ion Channel Center, 2011)
“And” between values parts separate entries of the source, which are not always exact repeats. Identical values can stand only once. The source made the active and inactive calls.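 Rule for the calls: active = blocks the KCNK9 potassium channel at some tested dose and a concentration-response curve can be fitted; inactive = no blocking at any dose, or no curve could be fitted.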

Each compound was assayed against Potassium channel subfamily K member 9 (Homo sapiens) (UniProt Q9NPC2) (assay: KCNK9 channel inhibitors, concentration-response, SAR follow-up, cell-based, round III (AID 588724)). Details: HEK293-KCNK9, FluxOR thallium flux fluorescence.
Chain of Potassium channel subfamily K member 9 (Homo sapiens) (Q9NPC2 whole entry, looked up): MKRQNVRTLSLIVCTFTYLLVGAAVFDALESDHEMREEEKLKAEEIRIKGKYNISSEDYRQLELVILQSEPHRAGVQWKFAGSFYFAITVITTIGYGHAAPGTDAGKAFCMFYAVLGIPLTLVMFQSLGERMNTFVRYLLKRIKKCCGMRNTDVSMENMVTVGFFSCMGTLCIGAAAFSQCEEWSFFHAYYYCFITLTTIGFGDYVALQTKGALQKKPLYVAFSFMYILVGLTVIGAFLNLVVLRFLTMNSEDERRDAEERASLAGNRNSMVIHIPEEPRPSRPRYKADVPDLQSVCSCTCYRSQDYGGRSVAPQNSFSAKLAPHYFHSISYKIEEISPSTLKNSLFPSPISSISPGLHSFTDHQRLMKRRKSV
Method in brief: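 Assay system: HEK293 cell line stably expressing human KCNK9 channel | Repeats: Replicates | Signal: FluxOR thallium-sensitive dye fluorescence, 10 s baseline, 110 s post-stimulus recording | Also added: Thallium/potassium stimulus, 5x stock of 25 mM K2SO4 plus 7 mM Tl2SO4 | Incubation: Dye loading 90 min, compound 20 min, both room temperature, dark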
`CC(C1CC2CCC1C2)n1c(-c2ccco2)n[nH]c1=S` (stereo not drawn) was tested, and the IC50 was 0.15 µM and 0.29 µM. `CC(C1CC2CCC1C2)n1c(-c2cccc(N(C)C)c2)n[nH]c1=S` (stereo not drawn) was tested, and the IC50 was 2.27 µM. In the case of `CC(C1CCCCC1)n1c(-c2ccco2)n[nH]c1=S` (stereo not drawn), the IC50 is reported as 3.58 µM. `CC(C1CC2CCC1C2)n1c(SCC(=O)c2ccc3c(c2)OCO3)nnc1-c1ccco1` (stereo not drawn) was tested, and the IC50 was 1.6 µM. Compound `COc1ccc(CCSc2nnc(-c3ccco3)n2C(C)C2CC3CCC2C3)cc1OC` (stereo not drawn) has an IC50 of 2.24 µM. Compound `CC(C1CC2CCC1C2)n1c(SCC#N)nnc1-c1cccs1` (stereo not drawn) has an IC50 of 17.7 µM. Work on `COc1cc(OC)cc(-c2n[nH]c(=S)n2C(C)C2CC3CCC2C3)c1` (stereo not drawn) yielded an IC50 of 1.03 µM. With `COc1ccc(C(=O)CSc2nnc(-c3ccco3)n2C(C)C2CC3CCC2C3)cc1OC` (stereo not drawn) the IC50 was 1.84 µM. `CC(NC(=O)c1ccco1)C1CC2CCC1C2` (stereo not drawn) gave an IC50 of 13.4 µM. `CC(C1CC2CCC1C2)n1c(SCC(=O)c2ccccc2)nnc1-c1ccco1` (stereo not drawn) showed an IC50 of 5.21 µM. `COc1cccc(-c2nnc(S(C)(=O)=O)n2C(C)C2CC3CCC2C3)c1` (stereo not drawn) gave an IC50 of 18 µM. Compound `CC(C)Oc1ccccc1C(=O)Nc1cccc(NC(=O)c2ccccc2OC(F)(F)F)c1` has an IC50 of 0.0651 µM. Compound `COc1cccc(Cc2n[nH]c(=S)n2C(C)C2CC3CCC2C3)c1` (stereo not drawn) has an IC50 of 2.57 µM. For `CC(CCC1CCCC1)n1c(-c2ccco2)n[nH]c1=S` (stereo not drawn), the IC50 was 0.907 µM. `CC(C1CC2CCC1C2)n1c(-c2ccccc2F)n[nH]c1=S` (stereo not drawn) gave an IC50 of 0.109 µM. In the case of `CC(C1CC2CCC1C2)n1c(-c2ccccn2)n[nH]c1=S` (stereo not drawn), the IC50 is reported as 2.37 µM. In the case of `CC(C)c1ccccc1C(=O)Nc1cccc(NC(=O)c2ccccc2OC(F)(F)F)c1`, the IC50 is reported as 0.732 µM. `COc1cccc(C(=O)CSc2nnc(-c3ccco3)n2C(C)C2CC3CCC2C3)c1` (stereo not drawn) was tested, and the IC50 was 4.65 µM. For `C[C@@H](C1CCCCC1)n1c(-c2ccco2)n[nH]c1=S`, the IC50 was 9.41 µM. With `C[C@H](C1CCCCC1)n1c(-c2ccco2)n[nH]c1=S` the IC50 was 0.187 µM. With `CC(C1C2CCC1CC2)n1c(-c2ccco2)n[nH]c1=S` (stereo not drawn) the IC50 was 1.17 µM. `CC(CC1CC2CCC1C2)n1c(-c2ccco2)n[nH]c1=S` (stereo not drawn) was tested, and the IC50 was 0.292 µM. Compound `CC(C1CC2CCC1C2)n1c(SCC(=O)c2ccc(Cl)c(Cl)c2)nnc1-c1ccco1` (stereo not drawn) has an IC50 of 7.77 µM. Compound `CSc1nnc(-c2ccco2)n1C(C)C1CC2CCC1C2` (stereo not drawn) has an IC50 of 21.4 µM. `CC(C1CC2CCC1C2)n1cnnc1-c1ccco1` (stereo not drawn) was tested, and the IC50 was 1.7 µM. `CC(C1CC2CCC1C2)n1c(-c2cccn2C)n[nH]c1=S` (stereo not drawn) was tested, and the IC50 was 1.39 µM. For `COc1ccc(C(=O)CSc2nnc(-c3ccco3)n2C(C)C2CC3CCC2C3)cc1` (stereo not drawn), the IC50 was 9.14 µM. `COc1ccccc1C(=O)Nc1cccc(NC(=O)c2cccc3ccccc23)c1` showed an IC50 of 0.236 µM. `CC(C1CC2CCC1C2)n1c(-c2ccco2)nnc1C(F)(F)F` (stereo not drawn) showed an IC50 of 16.4 µM. `CC(C1CC2CCC1C2)N(C)C(=O)c1ccco1` (stereo not drawn) was tested, and the IC50 was 0.361 µM. With `CC(C1CC2CCC1C2)n1c(SCc2ccccc2)nnc1-c1ccco1` (stereo not drawn) the IC50 was 1.39 µM. In the case of `CC(C1CC2CCC1C2)n1c(-c2cccs2)n[nH]c1=S` (stereo not drawn), the IC50 is reported as 0.11 µM. Work on `CC(C1CC2CCC1C2)n1c(SC(F)F)nnc1-c1ccco1` (stereo not drawn) yielded an IC50 of 8.46 µM. In the case of `COc1cccc(-c2n[nH]c(=S)n2C(C)C2CC3CCC2C3)c1OC` (stereo not drawn), the IC50 is reported as 2.36 µM. Compound `CC(C1CC2CCC1C2)n1c(-c2cccc(F)c2)n[nH]c1=S` (stereo not drawn) has an IC50 of 0.134 µM.

Same assay, conditions: HEK293-KCNK9, FluxOR thallium flux fluorescence; at 30 µM (top of the series)
For `CC(c1cccc2ccccc12)n1c(-c2ccco2)n[nH]c1=S` (stereo not drawn), the “normalised flux ratio, lower = inhibition” value was “inactive”. For `COc1ccccc1C(=O)Nc1cc(NC(=O)c2ccccc2C(C)C)ccc1F`, the “normalised flux ratio, lower = inhibition” value was “inactive”. In the case of `CC(C1CC2CCC1C2)n1c(-c2ccncc2)n[nH]c1=S` (stereo not drawn), the “normalised flux ratio, lower = inhibition” value is reported as “inactive”. For `CC(C1CC2CCC1C2)n1c(-c2cccnc2)n[nH]c1=S` (stereo not drawn), the “normalised flux ratio, lower = inhibition” value was “inactive”. With `S=c1[nH]nc(-c2ccco2)n1C1CC2CCC1C2` (stereo not drawn) the “normalised flux ratio, lower = inhibition” value was “inactive”. With `CC(C1CC2CCC1C2)n1c(-c2ccco2)n[nH]c1=O` (stereo not drawn) the “normalised flux ratio, lower = inhibition” value was “inactive”. With `CC(C1CC2CCC1C2)n1c(-c2ccc(N(C)C)cc2)n[nH]c1=S` (stereo not drawn) the “normalised flux ratio, lower = inhibition” value was “inactive”. For `S=c1[nH]nc(-c2ccco2)n1CC1CC2CCC1C2` (stereo not drawn), the “normalised flux ratio, lower = inhibition” value was “inactive”.
